Measurements gathered from unrelated publications.
Protocols differ between the studies behind these lines. pEC50: −log10 of the molar value.
Read-out: cell growth or viability

| Compound | cell line | technique | tested at | time | measurement | value |
| --- | --- | --- | --- | --- | --- | --- |
| O=C(Nc1ccc(Cl)cc1)Nc1cccc(-c2cn(Cc3cccc(Cl)c3)nn2)c1 | NCI-H1299 | CCK-8 | 50 µM | 72 h | viability | 104% |
| Cc1ccccc1Cn1cc(-c2cccc(NC(=O)Nc3ccc(F)cc3)c2)nn1 | NCI-H1299 | CCK-8 | 50 µM | 72 h | viability | 114% |
| CN(C)CCNC(=O)c1ccc(-c2nc3ccc4[nH]ncc4c3c3c2CCCCC3)c(F)c1 | 22Rv1 | – | – | 72 h | GI50 | 2130 nM |
| Cc1ncsc1-c1ccc(CNC(=O)[C@@H]2C[C@@H](O)CN2C(=O)[C@@H](NC(=O)COCCOCCOCCNC(=O)C[C@@H]2N=C(c3ccc(Cl)cc3)c3c(sc(C)c3C)-n3c(C)nnc32)C(C)(C)C)cc1 | 22Rv1 | MTT | – | 6 days | IC90 | 1850 nM |
| O=C(NCc1cn(Cc2ccc(Cl)cc2)nn1)Nc1ccc(Cl)cc1 | NCI-H1299 | CCK-8 | 50 µM | 72 h | viability | 82.3% |
| COc1ccc(NC(=O)Nc2cccc(-c3cn(Cc4cccc(Cl)c4)nn3)c2)cc1 | NCI-H1299 | CCK-8 | 50 µM | 72 h | viability | 134% |
| CCc1nc(C(N)=O)c(Nc2ccc(N3CCC(N4CCN(C)CC4)CC3)c(OC)c2)nc1NC1CCOCC1 | 22Rv1 | – | – | 72 h | GI50 | 1520 nM |
| COc1ccc(NC(=O)NCc2cn(Cc3ccccc3C)nn2)cc1 | NCI-H1299 | CCK-8 | 50 µM | 72 h | viability | 68.9% |
| O=C(NCc1cn(Cc2cccc(Cl)c2)nn1)Nc1ccc(Cl)cc1 | NCI-H1299 | CCK-8 | 50 µM | 72 h | viability | 91.6% |
| Cc1n[nH]c2ccc3nc(-c4ccc(C(=O)NCCN(C)C)cc4F)c4c(c3c12)CCCC4 | 22Rv1 | – | – | 72 h | GI50 | 556 nM |
| COc1ccc(NC(=O)Nc2cccc(-c3cn(Cc4ccc(Cl)cc4)nn3)c2)cc1 | NCI-H1299 | CCK-8 | 50 µM | 72 h | viability | 156% |
| Cc1n[nH]c2ccc3nc(-c4ccc(C(=O)NCCN(C)C)cc4F)c4c(c3c12)CCCCC4 | 22Rv1 | – | – | 72 h | GI50 | 4620 nM |
| C=C(NC(=O)C(=C)NC(=O)c1csc(C2=N[C@@H]3c4csc(n4)[C@H]4NC(=O)c5csc(n5)[C@H]([C@](C)(O)[C@@H](C)O)NC(=O)[C@H]5CSC(=N5)/C(=C/C)NC(=O)[C@H]([C@@H](C)O)NC(=O)c5csc(n5)[C@]3(CC2)NC(=O)[C@H](C)NC(=O)C(=C)NC(=O)[C@H](C)NC(=O)[C@H]([C@@H](C)CC)N[C@@H]2C=Cc3c([C@H](C)O)cc(nc3[C@H]2O)C(=O)O[C@@H]4C)n1)C(N)=O | PC3-TxR | – | – | – | pEC50 | < 4.52 |
| O=C(Nc1ccc(Cl)cc1)Nc1ccc(-c2cn(Cc3cccc(Cl)c3)nn2)cc1 | NCI-H1299 | CCK-8 | 50 µM | 72 h | viability | 82.8% |
| CN(C)CCNC(=O)c1ccc(-c2nc3ccc4[nH]ncc4c3c3c2CCCC3)cc1 | 22Rv1 | – | – | 72 h | GI50 | 1800 nM |
| COc1ccc(NC(=O)Nc2cccc(-c3cn(Cc4ccccc4C)nn3)c2)cc1 | NCI-H1299 | CCK-8 | 50 µM | 72 h | viability | 125% |
| O=C(Nc1cccc(-c2cn(Cc3ccc(Br)cc3)nn2)c1)Nc1ccccc1Br | NCI-H1299 | CCK-8 | 50 µM | 72 h | viability | 108% |
